Data set [1] relates to CCRF-CEM. The experiment in a line: Antiviral activity was measured on HIV-2 in wild-type CEM/O cells. Type of data set: functional, cell-based, Homo sapiens.
A short description of data set [2]: Half-life period was measured in RPMI-1640 culture medium at 37 degree C without FCS. The settings on record: RPMI-1640 culture medium without FCS. Type of data set: ADME.
Data set [3] in a line: Partition coefficient was measured. The data set is classed as ADME. The following applies: octanol/water. The method in brief: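 Compound dissolved in 1-octanol and mixed with equal volume of phosphate buffer (10 mmol, pH 6.8). Vortexed 10 min, phases separated by centrifugation. Each phase analysed by reversed-phase HPLC (UV 265 nm). Pa taken as the quotient of peak areas.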

Data set [4] has as its system CCRF-CEM. The experiment in a line: The cytotoxicity was measured on wild type CEM/O cells. Type of data set: functional. The settings on record: Homo sapiens.
A short description of data set [5]: Half-life period was measured in RPMI-1640 culture medium at 37 degree C with 10% heat-inactivated fetal calf serum.. The data set is classed as ADME. The settings on record: cattle.
Data set [6] in a line: Half-life period was measured in 30 mM sodium phosphate buffer at pH 7.3 at 37 degree C. Type of data set: ADME.
The test system of data set [7] is CCRF-CEM. The experiment in a line: Antiviral activity was measured on HIV-1 in wild-type CEM/O cells. The data set is classed as functional, cell-based, Homo sapiens.
For data set [8], the system named is CCRF-CEM. Kind of data set: (§1) Antiviral activity was measured on HIV-2 in mutant thymidine kinase-deficient CEM/TK- cells. Type of data set: functional, cell-based. The following applies: Homo sapiens.
Data set [9] in a line: Half-life period was measured in 30 mM sodium borate buffer at pH 8.9 at 37 degree C. The data set is classed as ADME.
Data set [10] can be described thus: Half-life period was measured in 30 mM TRIS buffer at pH 6.9 at 37 degree C. Type of data set: ADME.
The subject of data set [11] is CCRF-CEM. The data set is described as §1. Type of data set: functional, cell-based. The settings on record: Homo sapiens. The method in brief: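 CEM/O or TK-deficient CEM/TK- cells at 4 × 10⁵ cells/mL infected with HIV-1 (HTLV-IIIB) or HIV-2 (LAV 2) at ~100 CCID50/mL. Infected suspension mixed 1:1 with serial compound dilutions. Giant cell formation scored microscopically after 4 days.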
The source holds these as a separate data set.

In data set [12] the test system is MT4. The experiment in a line: Antiviral activity was measured on HIV-1 in MT-4 cells. Type of data set: functional, cell-based. The following applies: Homo sapiens.
In data set [13] the test system is MT4. Kind of data set: Antiviral activity was measured on HIV-2 in MT-4 cells. The settings on record: Homo sapiens. Type of data set: functional, cell-based.
The subject of data set [14] is CCRF-CEM. The experiment in a line: The cytotoxicity was measured on wild type CEM/O cells for R configuration. The data set is classed as functional. The settings on record: Homo sapiens.
The test system of data set [15] is CCRF-CEM. The experiment in a line: The cytotoxicity was measured on wild type CEM/O cells for S configuration. Type of data set: functional. The following applies: Homo sapiens.
Data set [16] concerns CCRF-CEM. The experiment in a line: Antiviral activity was measured on HIV-2 in wild-type CEM/O cells for S configuration. Type of data set: functional, cell-based. The following applies: Homo sapiens.
The test system of data set [17] is CCRF-CEM. Kind of data set: Antiviral activity was measured on HIV-2 in mutant thymidine kinase-deficient CEM/TK- cells for S configuration. The following applies: Homo sapiens. Type of data set: functional, cell-based.
In data set [18] the test system is CCRF-CEM. Kind of data set: Antiviral activity was measured on HIV-2 in mutant thymidine kinase-deficient CEM/TK- cells for R configuration. The settings on record: Homo sapiens. The data set is classed as functional, cell-based.
The subject of data set [19] is CCRF-CEM. Kind of data set: Antiviral activity was measured on HIV-2 in wild-type CEM/O cells for R configuration. Type of data set: functional, cell-based. The following applies: Homo sapiens.
Data set [20] deals with CCRF-CEM. Kind of data set: Antiviral activity was measured on HIV-1 in wild-type CEM/O cells for R configuration. The data set is classed as functional, cell-based. The settings on record: Homo sapiens.
In data set [21] the test system is CCRF-CEM. The experiment in a line: Antiviral activity was measured on HIV-1 in wild-type CEM/O cells for S configuration. Type of data set: functional, cell-based. The settings on record: Homo sapiens.
Data set [22] has as its system MT4. Kind of data set: Antiviral activity was measured on HIV-2 in MT-4 cells for R configuration. The settings on record: Homo sapiens. Type of data set: functional, cell-based.
For data set [23], the system named is MT4. Kind of data set: Antiviral activity was measured on HIV-1 in MT-4 cells for R configuration. Type of data set: functional, cell-based. The settings on record: Homo sapiens.
Data set [24] deals with CCRF-CEM. Kind of data set: The cytotoxicity was measured on wild type CEM/O cells. The data set is classed as functional. The following applies: Homo sapiens.

Molecules are shown by their SMILES. A value given as a limit tells only on which side of the number the result lay.

In general, EC50 refers to the concentration at which the effect is half-maximal. High values mean weaker potency, low ones greater potency. By half-life is commonly meant the time needed for the level to fall by half in the phase considered. High values mean slow decline, low ones rapid decline. In general, CC50 refers to the concentration giving 50% cytotoxicity. Low readings indicate greater toxicity to the cells, high ones lower toxicity to the cells. For `COc1ccc2c(c1)COP(=O)(OC[C@@H]1C=C[C@H](n3cc(C)c(=O)[nH]c3=O)O1)O2` (stereo partly specified), the EC50 with CCRF-CEM [1] (Homo sapiens, CCRF-CEM) was 700 nM; in the data set with CCRF-CEM [7] (Homo sapiens, CCRF-CEM), 180 nM; in the data set with CCRF-CEM [8], 800 nM. Also, the half-life was 7.2 h in [2]; 4.3 h in data set [5]; 7.2 h in data set [6]; 1.07 h in data set [9]; 28.3 h in data set [10]. Moreover, the Pa in [3] was 2.3. Further, the CC50 in the data set with CCRF-CEM [4] was determined as 39000 nM.

Take `Cc1ccc2c(c1)COP(=O)(OC[C@@H]1C=C[C@H](n3cc(C)c(=O)[nH]c3=O)O1)O2` (stereo partly specified): the Pa in data set [3] came out at 5.4.

As for `Cc1cn(C2C=CC(COP3(=O)OCc4cc(Cl)ccc4O3)O2)c(=O)[nH]c1=O` (stereo unspecified), the concentration giving a half-maximal response (EC50) in the data set on CCRF-CEM [1] (Homo sapiens, CCRF-CEM) turned out to be 1400 nM; in the data set on CCRF-CEM [11], 2670 nM; in the data set with MT4 [12], 31 nM; with MT4 [13], 38 nM. Moreover, the Pa in data set [3] was found to be 7.6. Moreover, in the data set on CCRF-CEM [4], the CC50 came out at 49000 nM.

`Cc1cc(C)c2c(c1)COP(=O)(OCC1C=CC(n3cc(C)c(=O)[nH]c3=O)O1)O2` (stereo unspecified): in data set [3], the Pa is recorded as 15.3.

On to `COc1ccc(O)c(CO)c1`, for which the EC50 in the data set on CCRF-CEM [1] (Homo sapiens, CCRF-CEM) was more than 250000 nM; with CCRF-CEM [7] (Homo sapiens, CCRF-CEM) it was more than 250000 nM. In addition, the CC50 in the data set on CCRF-CEM [4] was determined as 158000 nM.

As for `Cc1cccc(CO)c1O`, the EC50 is more than 250000 nM with CCRF-CEM [1] (Homo sapiens, CCRF-CEM) and more than 250000 nM with CCRF-CEM [7] (Homo sapiens, CCRF-CEM). The CC50 in the data set on CCRF-CEM [4] was more than 250000 nM.

Consider `COc1cccc2c1OP(=O)(OCC1C=CC(n3cc(C)c(=O)[nH]c3=O)O1)OC2` (stereo unspecified), for which the CC50 in the data set on CCRF-CEM [14] worked out at 38000 nM; in the data set with CCRF-CEM [15], 84000 nM; with CCRF-CEM [4], 35000 nM. In addition, the EC50 in the data set on CCRF-CEM [1] (Homo sapiens, CCRF-CEM) amounted to 420 nM; in the data set with CCRF-CEM [16], 1030 nM; in the data set on CCRF-CEM [17], 9670 nM; in the data set on CCRF-CEM [18], 120 nM; in the data set on CCRF-CEM [19], 170 nM; in the data set with CCRF-CEM [20], 140 nM. Moreover, the EC50 with CCRF-CEM [7] (Homo sapiens, CCRF-CEM) is 170 nM; with CCRF-CEM [21], 470 nM; in the data set with CCRF-CEM [8] it was 170 nM. Further, the half-life in data set [2] was 3.2 h; in data set [5], 2 h; in [6] it was 1.4 h; in [9], 0.4 h; in [10] it was 9.5 h. This compound showed a Pa in data set [3] of 1.4.

With `Cc1cn([C@H]2C=C[C@@H](COP3(=O)OCc4cc([N+](=O)[O-])ccc4O3)O2)c(=O)[nH]c1=O` (stereo partly specified), the EC50 in the data set on CCRF-CEM [1] (Homo sapiens, CCRF-CEM) was 400 nM; with CCRF-CEM [11], 40000 nM; in the data set with CCRF-CEM [7] (Homo sapiens, CCRF-CEM), 290 nM. The compound further registered a Pa in data set [3] of 1.5. In the data set on CCRF-CEM [4], this compound displayed a CC50 of 75000 nM.

`Cc1cn([C@H]2C=C[C@@H](COP3(=O)OCc4ccccc4O3)O2)c(=O)[nH]c1=O` (stereo partly specified) gave a Pa in [3] of 1.9.

For the compound `Cc1cccc2c1OP(=O)(OC[C@@H]1C=C[C@H](n3cc(C)c(=O)[nH]c3=O)O1)OC2` (stereo partly specified), the results for the CC50 in the data set on CCRF-CEM [14], in the data set on CCRF-CEM [15] and in the data set with CCRF-CEM [4] were 11000 nM, 76000 nM and 21000 nM, respectively. For the same compound, the EC50 in the data set on CCRF-CEM [1] (Homo sapiens, CCRF-CEM) amounted to 120 nM; with CCRF-CEM [16], 1100 nM; with CCRF-CEM [17], 700 nM; in the data set with CCRF-CEM [18], 63 nM; with CCRF-CEM [19], 67 nM; in the data set with MT4 [22] it was 11 nM. Also, the EC50 was 12 nM in the data set with MT4 [23]; 28 nM in the data set with MT4 [12]; 80 nM in the data set with CCRF-CEM [20]; 87 nM in the data set with CCRF-CEM [7] (Homo sapiens, CCRF-CEM); 420 nM in the data set with CCRF-CEM [21]; 93 nM in the data set on CCRF-CEM [8]. In the data set on MT4 [13], this compound had an EC50 of 33 nM. The half-life is 16 h in data set [2]; 9.1 h in [5]; 10.2 h in [6]; 1.5 h in data set [9]; 68.5 h in [10]. For the same compound, the Pa in [3] is recorded as 5.1.

For the compound `OCc1ccccc1O` [SALICYL ALCOHOL], the concentration for a half-maximal effect (EC50) is more than 250000 nM with CCRF-CEM [1] (Homo sapiens, CCRF-CEM) and more than 250000 nM in the data set with CCRF-CEM [7] (Homo sapiens, CCRF-CEM). This compound also showed a CC50 with CCRF-CEM [4] of more than 250000 nM.

As for `Cc1cn([C@H]2C=C[C@@H](CO)O2)c(=O)[nH]c1=O` [STAVUDINE], the EC50 came out at 260 nM with CCRF-CEM [1] (Homo sapiens, CCRF-CEM); 260 nM in the data set on CCRF-CEM [1] (ccrf-cem); 18 nM in the data set with MT4 [12]; 180 nM with CCRF-CEM [7] (Homo sapiens, CCRF-CEM); 180 nM in the data set with CCRF-CEM [7] (ccrf-cem); 15000 nM with CCRF-CEM [8]. Also, a half-maximal effect with MT4 [13] (EC50) was put at 22 nM. In addition, the Pa in data set [3] is on record as 0.15. Besides, the CC50 in the data set with CCRF-CEM [4] and with CCRF-CEM [24] was 56000 nM each time.

Turning to `Cc1cn([C@H]2C[C@H](N=[N+]=[N-])[C@@H](CO)O2)c(=O)[nH]c1=O` [ZIDOVUDINE], the CC50 with CCRF-CEM [4] is more than 100000 nM. The EC50 with CCRF-CEM [7] (Homo sapiens, CCRF-CEM) is 7 nM; in the data set on CCRF-CEM [8] it was more than 100000 nM.

The values are drawn from ChEMBL document CHEMBL1131531, “cycloSal-2',3'-dideoxy-2',3'-didehydrothymidine monophosphate (cycloSal-d4TMP): synthesis and antiviral evaluation of a new d4TMP delivery system” (J Med Chem, 1998).
